Source: ChEMBL document CHEMBL1125378, “alpha-Methyl polyamines: metabolically stable spermidine and spermine mimics capable of supporting growth in cells depleted of polyamines” (J Med Chem, 1992)

Tests used:
SV3T3 [1] = assay: Compound level in 72 h DFMO (5 mM)-treated SV3T3 cells after exposure to 10 uM 1-methylspermidine; type: functional, cell-based; details: Mus musculus
Summary of the method: (§1)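 SV-3T3 fibroblasts (experiment A) held in 5 mM DFMO for 72 h before polyamine addition and throughout a further 72 h. Intracellular polyamines expressed as nmol/mg protein (detection limit 0.05). SD from at least four separate experiments, or duplicate where no SD is given.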

SV3T3 [2] = assay: Compound level in 72 hr DFMO (5 mM)-treated SV3T3 cells after exposure to 1 uM 1-methylspermidine; type: functional, cell-based; details: Mus musculus; summary of the method: as §1
HT-29 [3] = assay: Compound level in 72 hr DFMO (5 mM)-treated HT-29 cells after exposure to 10 uM 1-methylspermidine; type: functional, cell-based; details: Homo sapiens
Summary of the method: (§2)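 HT29 cells pretreated with 5 mM DFMO for 120 h, then polyamine added and culture continued with DFMO for 72 h (experiment A); refed at 96 h. Cellular polyamine content given as nmol/mg protein (detection limit 0.2). SD from at least four separate experiments.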

[4] = Retention time was determined; type: ADME
HT-29 [5] = assay: Compound level in 72 hr DFMO (5 mM)-treated HT-29 cells after exposure to 25 uM 1-methylspermine; type: functional, cell-based; details: Homo sapiens; summary of the method: as §2
SV3T3 [6] = assay: Compound level in 72 hr DFMO (5 mM)-treated SV3T3 cells after exposure to 1 uM 1-methylspermine; type: functional, cell-based; details: Mus musculus; summary of the method: as §1
SV3T3 [7] = assay: Compound level in 72 hr DFMO (5 mM)-treated SV3T3 cells after exposure to 10 uM 1-methylspermine; type: functional, cell-based; details: Mus musculus; summary of the method: as §1
HT-29 [8] = assay: Compound level in 72 hr DFMO (5 mM)-treated HT-29 cells after exposure to 10 uM 1-methylspermine; type: functional, cell-based; details: Homo sapiens; summary of the method: as §2
L1210 [9] = assay: Compound level in 72 hr DFMO (5 mM)-treated L1210 cells after exposure to 10 uM 1-methylspermidine; type: functional, cell-based; details: Mus musculus
Summary of the method: (§3)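 L1210 cells held in 5 mM DFMO for 72 h before polyamine addition and through a further 72 h, refed at 72 h; controls without DFMO cultured 72 h in total. Intracellular polyamines reported as nmol/mg protein (detection limit 0.2). Mean ± SD from at least four separate experiments.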

SV3T3 [10] = assay: Compound level in 72 hr DFMO (5 mM)-treated SV3T3 cells after exposure to 25 uM 1-methylspermidine; type: functional, cell-based; details: Mus musculus; summary of the method: as §1
HT-29 [11] = assay: Compound level in 72 hr DFMO (5 mM)-treated HT-29 cells after exposure to 25 uM 1-methylspermidine; type: functional, cell-based; details: Homo sapiens; summary of the method: as §2
SV3T3 [12] = assay: Compound level in 72 hr DFMO (5 mM)-treated SV3T3 cells after exposure to 25 uM 1-methylspermine; type: functional, cell-based; details: Mus musculus; summary of the method: as §1
L1210 [13] = assay: Compound level in 72 hr DFMO (5 mM)-treated L1210 cells after exposure to 10 uM 1-methylspermine; type: functional, cell-based; details: Mus musculus; summary of the method: as §3
HT-29 [14] = assay: Compound level in DFMO-treated HT-29 cells after 72 h; type: functional, cell-based; details: Homo sapiens; summary of the method: as §2
SV3T3 [15] = assay: Compound level in 72 hr DFMO (5 mM)-treated SV3T3 cells after exposure to 10 uM spermine; type: functional, cell-based; details: Mus musculus; summary of the method: as §1
HT-29 [16] = assay: Compound level in HT-29 cells after 72 h; type: functional, cell-based; details: Homo sapiens
HT-29 [17] = assay: Compound level in 72 hr DFMO (5 mM)-treated HT-29 cells after exposure to 10 uM spermine; type: functional, cell-based; details: Homo sapiens; summary of the method: as §2
L1210 [18] = assay: Compound level in 72 h DFMO (5 mM)-treated L1210 cells after exposure to 10 uM spermine; type: functional, cell-based; details: Mus musculus; summary of the method: as §3
HT-29 [19] = assay: Compound level in 72 hr DFMO (5 mM)-treated HT-29 cells after exposure to 10 uM spermidine; type: functional, cell-based; details: Homo sapiens; summary of the method: as §2
Homo sapiens = species: Homo sapiens; assay: Compound level in DFMO-treated HT-29 cells after 96 h; type: functional, cell-based
Summary of the method: (§4)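 HT29 experiment B: 5 mM DFMO for 120 h before addition and throughout a further 96 h; refed at 96 h. Cells without DFMO cultured 96 h in total. Polyamines measured as nmol/mg protein (detection limit 0.2). SD from at least four separate experiments.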

L1210 [20] = assay: Compound level in L1210 cells after 72 h; type: functional, cell-based; details: Mus musculus; summary of the method: as §3
L1210 [21] = assay: Compound level in DFMO-treated L1210 cells at 0 h; type: functional, cell-based; details: Mus musculus; summary of the method: as §3
SV3T3 [22] = assay: Compound level in 72 hr DFMO (5 mM)-treated SV3T3 cells after exposure to 10 uM spermidine; type: functional, cell-based; details: Mus musculus; summary of the method: as §1
HT-29 [23] = assay: Compound level in 96 hr DFMO (5 mM)-treated HT-29 cells after exposure to 10 uM spermine; type: functional, cell-based; details: Homo sapiens
SV3T3 [24] = assay: Compound level in DFMO-treated SV3T3 cells at 0 h; type: functional, cell-based; details: Mus musculus; summary of the method: as §1
L1210 [25] = assay: Compound level in 72 hr DFMO (5 mM)-treated L1210 cells after exposure to 10 uM 1,12-dimethylspermine; type: functional, cell-based; details: Mus musculus; summary of the method: as §3
HT-29 [26] = assay: Compound level in 72 hr DFMO (5 mM)-treated HT-29 cells after exposure to 15 uM spermine; type: functional, cell-based; details: Homo sapiens; summary of the method: as §2
SV3T3 [27] = assay: Compound level in 96 hr DFMO (5 mM)-treated SV3T3 cells after exposure to 25 uM spermine; type: functional, cell-based; details: Mus musculus
SV3T3 [28] = assay: Compound level in 96 hr DFMO (5 mM)-treated SV3T3 cells after exposure to 10 uM spermine; type: functional, cell-based; details: Mus musculus
HT-29 [29] = assay: Compound level in HT-29 cells after 96 h; type: functional, cell-based; details: Homo sapiens; summary of the method: as §4
HT-29 [30] = assay: Compound level in 72 h DFMO (5 mM)-treated HT-29 cells after exposure to 25 uM spermidine; type: functional, cell-based; details: Homo sapiens
L1210 [31] = assay: Compound level in 72 hr DFMO (5 mM)-treated L1210 cells after exposure to 10 uM spermidine; type: functional, cell-based; details: Mus musculus; summary of the method: as §3
SV3T3 [32] = assay: Compound level in SV3T3 cells after 96 hr; type: functional, cell-based; details: Mus musculus

Compound: CC(N)CCNCCCCNCCCN (configuration not stated)
- Level (nM (mg of protein)-1) (SV3T3 [1]): 4.2
- Level (nM (mg of protein)-1) (SV3T3 [2]): 2.4
- Level (nM (mg of protein)-1) (HT-29 [3]): 7.8
- tR [4]: 40.5 min
- Level (nM (mg of protein)-1) (HT-29 [5]): 24.2
- Level (nM (mg of protein)-1) (SV3T3 [6]): 11.8
- Level (nM (mg of protein)-1) (SV3T3 [7]): 33.7
- Level (nM (mg of protein)-1) (HT-29 [8]): 21.3
- Level (nM (mg of protein)-1) (L1210 [9]): 7.8
- Level (nM (mg of protein)-1) (SV3T3 [10]): 4.4
- Level (nM (mg of protein)-1) (HT-29 [11]): 8.6
- Level (nM (mg of protein)-1) (SV3T3 [12]): 33.1
- Level (nM (mg of protein)-1) (L1210 [13]): 63.4

Compound: NCCCCNCCCN [SPERMIDINE]
- Level (nM (mg of protein)-1) (HT-29 [14]): 0.7
- tR [4]: 33.9 min
- Level (nM (mg of protein)-1) (SV3T3 [15]): 2.6
- Level (nM (mg of protein)-1) (HT-29 [16]): 9.8
- Level (nM (mg of protein)-1) (HT-29 [17]): 7.9
- Level (nM (mg of protein)-1) (HT-29 [5]): 0.3
- Level (nM (mg of protein)-1) (L1210 [18]): 6.4
- Level (nM (mg of protein)-1) (HT-29 [19]): 23.6
- Level (nM (mg of protein)-1) (Homo sapiens): 0.4
- Level (nM (mg of protein)-1) (HT-29 [8]): 0.4
- Level (nM (mg of protein)-1) (L1210 [20]): 41
- Level (nM (mg of protein)-1) (L1210 [21]): 1
- Level (nM (mg of protein)-1) (SV3T3 [22]): 8.7
- Level (nM (mg of protein)-1) (HT-29 [23]): 4.4
- Level (nM (mg of protein)-1) (SV3T3 [24]): 0.3
- Level (nM (mg of protein)-1) (L1210 [25]): 0.2
- Level (nM (mg of protein)-1) (HT-29 [26]): 4.8
- Level (nM (mg of protein)-1) (SV3T3 [27]): 3.1
- Level (nM (mg of protein)-1) (SV3T3 [28]): 11.5
- Level (nM (mg of protein)-1) (HT-29 [29]): 13.4
- Level (nM (mg of protein)-1) (HT-29 [30]): 25.1
- Level (nM (mg of protein)-1) (L1210 [31]): 38
- Level (nM (mg of protein)-1) (SV3T3 [32]): 26.4

Compound: NCCCCN
- Level (nM (mg of protein)-1) (HT-29 [16]): 4.4
- Level (nM (mg of protein)-1) (L1210 [20]): 5.8
- Level (nM (mg of protein)-1) (SV3T3 [24]): 0.5
- Level (nM (mg of protein)-1) (HT-29 [29]): 5.9
- Level (nM (mg of protein)-1) (L1210 [31]): 0.8
- Level (nM (mg of protein)-1) (SV3T3 [32]): 0.9
